The values that follow come from PubChem BioAssay AID463147 (The Scripps Research Institute Molecular Screening Center, 2010).

Active and inactive are the calls of the source.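 Rule for the calls: active = fold change below 0.7, the computed hit cutoff; inactive = the rest.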

Chain of Nuclear receptor ROR-gamma (Homo sapiens) (P51449 whole entry, looked up, the tested form may be a part): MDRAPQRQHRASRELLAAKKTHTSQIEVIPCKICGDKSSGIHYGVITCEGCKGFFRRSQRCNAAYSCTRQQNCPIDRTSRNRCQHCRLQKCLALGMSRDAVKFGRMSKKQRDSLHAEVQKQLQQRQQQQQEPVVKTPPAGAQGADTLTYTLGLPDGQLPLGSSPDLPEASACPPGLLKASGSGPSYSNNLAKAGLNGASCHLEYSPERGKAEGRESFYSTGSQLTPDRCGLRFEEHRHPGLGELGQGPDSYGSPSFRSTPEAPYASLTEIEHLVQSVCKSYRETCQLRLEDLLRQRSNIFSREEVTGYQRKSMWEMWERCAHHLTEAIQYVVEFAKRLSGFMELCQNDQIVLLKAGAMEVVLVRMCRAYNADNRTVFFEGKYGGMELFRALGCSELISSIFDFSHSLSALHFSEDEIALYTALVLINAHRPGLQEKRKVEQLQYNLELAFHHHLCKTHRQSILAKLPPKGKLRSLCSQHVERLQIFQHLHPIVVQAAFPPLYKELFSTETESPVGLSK

This test addresses Nuclear receptor ROR-gamma (Homo sapiens) (UniProt P51449). The test can be described thus: RORγ-driven luciferase suppression – cell-based, luminescence, single concentration, HEK293T GAL4-RORg, selectivity assay for RORA inverse agonist project, late-stage follow-up (AID 463147). Particulars: HEK293T GAL4-RORg LBD luciferase reporter, 18-24 h; at 10 µM; stronger effect = lower value. Put shortly: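 Assay system: transfected HEK293T, GAL4-RORγ LBD and UAS-luciferase reporter; Measured by: luciferase luminescence from UAS reporter; Times: 20 h compound treatment; Compound: single nominal concentration of 10 µM per compound; Benchmarks: DMSO wells as reference; Repeats: six replicates per compound.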
Background: Reporter assays use an easily measured gene product as a stand-in for the process of interest.
As for `O=C(Nc1ccc(C(O)(C(F)(F)F)C(F)(F)F)cc1)c1ccccc1C(F)(F)F`, the fold change is 0.897 (inactive). Then `O=C(Nc1ccc(C(O)(C(F)(F)F)C(F)(F)F)cc1)c1ccc(Cl)cc1`, with 0.873 (inactive); and `O=C(Nc1ccc(C(O)(C(F)(F)F)C(F)(F)F)cc1)c1ccc(F)cc1Cl`, with 0.974 (inactive). Then `O=S(=O)(Nc1ccc(C(O)(C(F)(F)F)C(F)(F)F)cc1)c1cccs1`, with 0.91 (inactive); and `O=C(Nc1ccc(C(O)(C(F)(F)F)C(F)(F)F)cc1)c1c(F)cccc1F`, with 1.06 (inactive). Next, `O=C(Nc1ccc(C(O)(C(F)(F)F)C(F)(F)F)cc1)c1ccc(F)cc1F`: 1.23 (inactive).
